# PfHsp90 yeast 2: growth inhibition of PfHsp90-expressing yeast, primary screen, antimalarial PfHsp90 inhibitor project, S. cerevisiae, BacTiter-Glo luminescence, single point, set 2. BacTiter-Glo ATP, 48 h; yeast lacking PDR1 and PDR3 efflux regulators. 310,000 tested, 0.32% active. inhibition, % at 9.4 µM. AID 504621, 2011;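 active = every replicate shows inhibition above about 80%, whatever the replicate mean, limit read from the data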;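 note: 0% = DMSO neutral controls and 100% = 20 µM radicicol positive controls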
# CaV13 ICDI inh: Disruptors of the CACNA1D IQ motif to Ca2+-dependent inactivation inhibitor domain association, primary screening, Förster resonance energy transfer in intact living …; HEK cells, CFP/YFP FRET ICDI-IQ, plate reader, 10 min; percent FRET-ratio fall versus neutral wells; inhibition, % at 12.3 µM; 340,000 tested, 0.098% active; AID 743397;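 active = mean replicate inhibition of at least 30% and at least 1% of replicates passing that level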;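 note: 0% = median of the neutral control wells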
# PvdQ acylase: P. aeruginosa PvdQ acylase inhibitors, primary screen, biochemical, fluorescence, plate reader and imaging, single point; 340,000 tested, 0.063% active; purified PvdQ acylase; inhibition, % at 10 µM; in the data active = inhibition above about 30%, passing the limit was not always enough;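 note: 0% = vehicle neutral wells and 100% = reference inhibitor wells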
# T cruzi inh: inhibitors of intracellular T. cruzi growth, primary screen, luminescence, NIH3T3 host cells; T. cruzi beta-gal in NIH3T3, 90 h; AID 1885, 2009; inhibition, % (no concentration beside the values); 300,000 tested, 1.4% active;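 active = mean inhibition across valid replicates above about 55%, limit read from the data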;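 note: signal also drops with host cell toxicity which is not excluded here; 0% = plate median of DMSO wells and 100% = zero luminescence signal; higher percent means less beta-gal luminescence so fewer parasites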
#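 Material: NIH/3T3 host cells with β-galactosidase reporter T. cruzi; Input: 5,000 host fibroblasts per well; Medium: DMEM, 2% fetal bovine serum; Compound: 50 nL DMSO compound solution per well; Schedule: 3 h host attachment, then at least 90 h co-culture; Detection: luminescent β-galactosidase signal after 60 min lysis.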
# HSF-1 act: HSF-1 activators, primary screen, NIH3T3-HGL cells, MG132 stress, luminescence, single point; activation, % at 9 µM; NIH3T3-HGL HSF-1 luciferase reporter, 8 h; 100% = twice DMSO control signal; 300,000 tested, 1.7% active;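 active = mean replicate activation of at least 50% with a set share of replicates each reaching 50%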;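 note: 0% = median of the neutral control wells and 100% = twice that signal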
# N-glyco inh: increase of ERlucT glycosylation luciferase signal, primary screen, N-linked glycosylation inhibitor project, D54 ERlucT cells, luminescence, set 2. D54 ERlucT glycosylation luciferase reporter, 24 h; percent of 100 nM tunicamycin response. reporter increase, % at 12.5 µM. 360,000 tested, 0.23% active. AID 588692, 2011;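 active = mean luciferase reporter signal, scaled so untreated is 0 and the glycosylation-blocking control 100, at or above a set limit in every replicate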;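 note: luciferase carries N-glycosylation sites so blocking glycosylation raises the light; 0% = median of neutral control wells and 100% = median of 100 nM tunicamycin wells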
# * = called active by the depositor; ? = inconclusive; . = not tested or not shown; ! = not active in a repeat. Only some compounds are listed: those with a hit (about 3% of all), similar ones and a draw of the others.
SMILES,PfHsp90 yeast 2,CaV13 ICDI inh,PvdQ acylase,T cruzi inh,HSF-1 act,N-glyco inh
Cc1ccccc1NC(=O)CC(C)S(=O)(=O)c1ccc2c(c1)NC(=O)CO2 (stereo not given),6,-4,-2,-14,62*,0
c1cncc(-c2nc(NCc3ccc4c(c3)OCO4)c3ccccc3n2)c1,26,-5,-18,69*,26,1
CCOC(=O)C1CCN(Cc2ccc(O)c3ncccc23)CC1,.,-6,-14,55*,12,2
CCCCc1c(O)c2ccccc2n(CCCC)c1=O,1,-4,-9,-5,-52,2
COc1ccccc1-c1nc(S(=O)(=O)c2ccccc2)c(N2CCCCC2)o1,10,-3,-7,11,52*,1
Cc1ccc(S(=O)(=O)c2nc(-c3ccccc3F)oc2N2CC(C)OC(C)C2)cc1 (stereo not given),-6,-5,-19,25,3,-6
Nc1ncnc2c1ncn2[C@@H]1O[C@H](C(=O)N[C@@H](CCc2ccccc2)C(=O)O)[C@@H](O)[C@H]1O,.,-3,.,.,.,.
Cc1cc(C)nc(N/N=C2/CCCC/C2=C\c2ccccc2)n1,-6,3,-7,70*,15,1
COc1ccc(C2CC(C)(c3ccc(OC)cc3OC)Nc3ccccc3N2)c(OC)c1 (stereo not given),.,-7,1,73*,13,1
CCCc1ccc(OCc2nc(-c3ccc(NC(=O)c4cccs4)cc3)no2)cc1,-15,-4,-11,17,58*,-2
Cc1onc(-c2c(Cl)cccc2Cl)c1C(=O)N[C@@H]1C(=O)N2[C@@H]1SC(C)(C)[C@@H]2C(=O)O,-5,-5,2,-2,7,31*!
COc1ccc(C(C)C)cc1-c1cccc2nncn12,.,-4,.,.,.,-2
O=C(CSc1nc2[nH]ncc2c(=O)n1-c1ccc(Cl)c(Cl)c1)NCc1ccccc1Cl,-7,-2,-7,58*,4,4
C=CCn1c(=N)c(C#N)cc2c(=O)n3ccccc3nc21,-14,33*,-17,-1,-7,1
CCOc1ccc(-c2cnc(NCc3cccc4ccccc34)n2CCOC)cc1,16,-5,4,72*,-88,-1
COc1ccc2nc(NCc3ccccc3)[nH]c2c1,-2,-5,-2,7,14,15
CC(C)(C)c1ccc(S(=O)(=O)N2CCC(c3nc4ccc(Cl)cc4[nH]3)CC2)cc1,-24,-9,5,55*,-2,-4
NC(=O)C1CCCN(C(=O)c2[nH]c(C(F)(F)F)nc2-c2ccccc2)C1 (stereo not given),.,-8,.,.,.,5
COc1ccccc1-c1cccc2[nH]c3c(c12)CCN1C(=O)[C@H]2[C@H](C)ON(C)[C@H]2C[C@@H]31,.,-6,.,.,.,.
N#Cc1c(NC(=O)CSc2nnc(-c3ccccc3)o2)sc2c1CCCC2,-9,-8,-1,-2,76*,0
Cc1cc(C2=CC(=O)C[C@H](c3ccc(F)cc3)C2)ccc1F,.,-6,.,.,.,-2
CNC(=O)COc1ccc(C=O)cc1OC,30,-5,-14,-1,10,3
O=[N+]([O-])c1ccccc1/C=N\Nc1nccs1,-6,-5,9,-6,78*,-1
COC(=O)N1C[C@H](OCc2ccc3c(c2)OCO3)[C@H]2C[C@@H]1c1ccccc1O2,.,-4,.,.,.,.
CC(C)n1cc(C#N)c(N)n1,12,-5,-17,.,.,0
SMILES,PfHsp90 yeast 2,CaV13 ICDI inh,PvdQ acylase,T cruzi inh,HSF-1 act,N-glyco inh
CN1CCN(C(c2ccccc2)c2ccccc2)CC1,16,-5,-5,.,.,0
CCC1=C/C(=C/c2sc3ccccc3[n+]2CC)CC(C)(C)C1,-12,-4,-14,24,48,.
COc1cccc2c1C(=O)c1c(O)c3c(c(O)c1C2=O)CC(O)(C(C)=O)CC3OC1CC(N(C)C)C(O)C(C)O1 (stereo not given),98*,-19,-7,.,.,-12
Cc1ccc(OCCCN(C)C)c(Br)c1,-6,.,4,26,1,-1
CCN(CC)c1ncnc2c1cnn2Cc1ccc(C)cc1,-16,-3,0,3,-6,1
CC(C)(C)OC(=O)N(CCc1ccccc1)Cc1cccc(OCc2cccc(NC(=O)c3ccccc3)c2)c1,7,-4,25,.,.,-7
COc1ccccc1-c1nn2c(-c3ccco3)nnc2s1,-1,-7,-10,27,62*,12
C=CS(=O)(=O)N(C(=C)C(=O)OC)S(C)(=O)=O,.,-5,.,.,.,.
CCOC(=O)C1CCN(C(=O)C2CCN(C(=O)c3ccc([N+](=O)[O-])cc3)CC2)CC1,-6,.,-2,30,15,.
C[C@]12Cc3ccccc3C1CC1=N[C@@H](c3ccc(C(F)(F)F)cc3)O[C@@]13C[C@@H]2C(=O)N3Cc1ccncc1 (stereo not given in full),.,-4,.,.,.,.
Cc1ccc(SCn2nnc3ccccc3c2=O)c(C)c1,6,-7,0,-1,66*,-2
O=C(COc1ccc(Cl)cc1Cl)N1CCCN(C(=O)COc2ccc(Cl)cc2Cl)CC1,.,-5,-17,60*,24,5
Oc1c(Br)cc(Br)cc1C=Nc1ccc2[nH]ncc2c1,-57,-64,2,3,-12,2
O=C1C2C3C=CC(CO)(O3)C2C(=O)N1c1ccccc1-c1ccccc1 (stereo not given),142*,.,1,.,.,-10
O=C1c2ccc3c4c(ccc(c24)C(=O)N1CCCCO)C(=O)N(CCCCO)C3=O,1,-19,-17,68*,?,-17
Cc1cc(C)nc(Nc2nc(-c3ccccc3)cs2)n1,-29,-4,-16,7,-25,-16
N#CC(Cc1cccs1)c1nc2ccccc2[nH]1 (stereo not given),.,-4,.,.,.,3
O=C1Cn2nnc(-c3ccccc3)c2C2c3cc(Br)ccc3CCN12 (stereo not given),.,-5,.,.,.,.
CN(C)CCCCNCCCNC(=O)/C=N\O,-1,-8,10,2,62*,-1
Cc1cc(C)n(-c2nc(NCC(C)O)c3c4c(sc3n2)COC(C)(C)C4)n1 (stereo not given),-1,-3,-4,-5,-5,0
Cc1ccc(-n2nnnc2SCC(N)=O)c(C)c1,.,-10,-7,-1,11,3
O=c1[nH]c(-c2ccccc2)cn1C1CCN(Cc2ccc(-c3nc4ccccc4nc3-c3ccccc3)cc2)CC1,.,-16,.,.,.,.
Cc1cc(C)c(S(=O)(=O)c2c(C)cccc2C)c(Cl)n1,.,-7,6,47,11,-1
